Reference: ChEMBL document CHEMBL1155097, “T-type Ca2+ channel blockers suppress the growth of human cancer cells” (Bioorg Med Chem Lett, 2008)

Tests used:
[1] = system: SK-OV-3; test: Growth inhibition of human SKOV3 cells after 72 hrs by SRB assay; assay type: functional; settings: SK-OV-3, 72 h
Summary of the method: (§1)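 Cells seeded in 96-well plates, in exponential growth at time of sample addition; various concentrations added in triplicate, 37 °C, 5% CO2, 72 h. Fixed with formalin 30 min at room temperature, tap-water washed, stained with 0.4% SRB 30 min, washed with 1% acetic acid, dye solubilized in 10 mM unbuffered Tris base; OD at 520 nm. GI50 from dose–response curve, three independent experiments.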

[2] = system: A549; test: Growth inhibition of human A549 cells after 72 hrs by SRB assay; assay type: functional; settings: A549, 72 h; summary of the method: as §1
[3] = system: DU-145; test: Growth inhibition of human DU145 cells after 72 hrs by SRB assay; assay type: functional; settings: DU-145, 72 h; summary of the method: as §1
[4] = system: SK-MEL-2; test: Growth inhibition of human SK-MEL-2 cells after 72 hrs by SRB assay; assay type: functional; settings: SK-MEL-2, 72 h; summary of the method: as §1
[5] = system: HT-29; test: Growth inhibition of human HT29 cells after 72 hrs by SRB assay; assay type: functional; settings: HT-29, 72 h; summary of the method: as §1
[6] = system: Mus musculus; test: Acute toxicity in ICR CD1 mouse assessed as mortality at 1000 mg/kg, po after 5 days; assay type: organism-based; parameters: dose 1000 mg/kg, route oral; settings: in vivo, 120 h
Summary of the method: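 Single oral dose given as a corn oil mixture to two CD-1 (ICR) mice, with mortality monitored over 5 days.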

[7] = molecular target: Voltage-dependent T-type calcium channel subunit alpha-1G (Homo sapiens, UniProt O43497); test: Inhibition of T-type calcium channel Cav3.1 alpha1G expressed in HEK293 cells by whole cell patch-clamp method; assay type: cell-based
Summary of the method: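 HEK293 stably coexpressing Cav3.1 (alpha1G) and Kir2.1; whole-cell recording, 3–4 MΩ electrodes. Internal (mM): 130 KCl, 11 EGTA, 5 Mg-ATP, 10 HEPES, pH 7.4. External (mM): 140 NaCl, 2 CaCl2, 10 HEPES, 10 glucose, pH 7.4. Currents evoked every 15 s by 50 ms step from −100 to −30 mV. IC50 for peak-current inhibition fitted from dose–response curves, three independent experiments.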

Chain of Voltage-dependent T-type calcium channel subunit alpha-1G (O43497 whole entry): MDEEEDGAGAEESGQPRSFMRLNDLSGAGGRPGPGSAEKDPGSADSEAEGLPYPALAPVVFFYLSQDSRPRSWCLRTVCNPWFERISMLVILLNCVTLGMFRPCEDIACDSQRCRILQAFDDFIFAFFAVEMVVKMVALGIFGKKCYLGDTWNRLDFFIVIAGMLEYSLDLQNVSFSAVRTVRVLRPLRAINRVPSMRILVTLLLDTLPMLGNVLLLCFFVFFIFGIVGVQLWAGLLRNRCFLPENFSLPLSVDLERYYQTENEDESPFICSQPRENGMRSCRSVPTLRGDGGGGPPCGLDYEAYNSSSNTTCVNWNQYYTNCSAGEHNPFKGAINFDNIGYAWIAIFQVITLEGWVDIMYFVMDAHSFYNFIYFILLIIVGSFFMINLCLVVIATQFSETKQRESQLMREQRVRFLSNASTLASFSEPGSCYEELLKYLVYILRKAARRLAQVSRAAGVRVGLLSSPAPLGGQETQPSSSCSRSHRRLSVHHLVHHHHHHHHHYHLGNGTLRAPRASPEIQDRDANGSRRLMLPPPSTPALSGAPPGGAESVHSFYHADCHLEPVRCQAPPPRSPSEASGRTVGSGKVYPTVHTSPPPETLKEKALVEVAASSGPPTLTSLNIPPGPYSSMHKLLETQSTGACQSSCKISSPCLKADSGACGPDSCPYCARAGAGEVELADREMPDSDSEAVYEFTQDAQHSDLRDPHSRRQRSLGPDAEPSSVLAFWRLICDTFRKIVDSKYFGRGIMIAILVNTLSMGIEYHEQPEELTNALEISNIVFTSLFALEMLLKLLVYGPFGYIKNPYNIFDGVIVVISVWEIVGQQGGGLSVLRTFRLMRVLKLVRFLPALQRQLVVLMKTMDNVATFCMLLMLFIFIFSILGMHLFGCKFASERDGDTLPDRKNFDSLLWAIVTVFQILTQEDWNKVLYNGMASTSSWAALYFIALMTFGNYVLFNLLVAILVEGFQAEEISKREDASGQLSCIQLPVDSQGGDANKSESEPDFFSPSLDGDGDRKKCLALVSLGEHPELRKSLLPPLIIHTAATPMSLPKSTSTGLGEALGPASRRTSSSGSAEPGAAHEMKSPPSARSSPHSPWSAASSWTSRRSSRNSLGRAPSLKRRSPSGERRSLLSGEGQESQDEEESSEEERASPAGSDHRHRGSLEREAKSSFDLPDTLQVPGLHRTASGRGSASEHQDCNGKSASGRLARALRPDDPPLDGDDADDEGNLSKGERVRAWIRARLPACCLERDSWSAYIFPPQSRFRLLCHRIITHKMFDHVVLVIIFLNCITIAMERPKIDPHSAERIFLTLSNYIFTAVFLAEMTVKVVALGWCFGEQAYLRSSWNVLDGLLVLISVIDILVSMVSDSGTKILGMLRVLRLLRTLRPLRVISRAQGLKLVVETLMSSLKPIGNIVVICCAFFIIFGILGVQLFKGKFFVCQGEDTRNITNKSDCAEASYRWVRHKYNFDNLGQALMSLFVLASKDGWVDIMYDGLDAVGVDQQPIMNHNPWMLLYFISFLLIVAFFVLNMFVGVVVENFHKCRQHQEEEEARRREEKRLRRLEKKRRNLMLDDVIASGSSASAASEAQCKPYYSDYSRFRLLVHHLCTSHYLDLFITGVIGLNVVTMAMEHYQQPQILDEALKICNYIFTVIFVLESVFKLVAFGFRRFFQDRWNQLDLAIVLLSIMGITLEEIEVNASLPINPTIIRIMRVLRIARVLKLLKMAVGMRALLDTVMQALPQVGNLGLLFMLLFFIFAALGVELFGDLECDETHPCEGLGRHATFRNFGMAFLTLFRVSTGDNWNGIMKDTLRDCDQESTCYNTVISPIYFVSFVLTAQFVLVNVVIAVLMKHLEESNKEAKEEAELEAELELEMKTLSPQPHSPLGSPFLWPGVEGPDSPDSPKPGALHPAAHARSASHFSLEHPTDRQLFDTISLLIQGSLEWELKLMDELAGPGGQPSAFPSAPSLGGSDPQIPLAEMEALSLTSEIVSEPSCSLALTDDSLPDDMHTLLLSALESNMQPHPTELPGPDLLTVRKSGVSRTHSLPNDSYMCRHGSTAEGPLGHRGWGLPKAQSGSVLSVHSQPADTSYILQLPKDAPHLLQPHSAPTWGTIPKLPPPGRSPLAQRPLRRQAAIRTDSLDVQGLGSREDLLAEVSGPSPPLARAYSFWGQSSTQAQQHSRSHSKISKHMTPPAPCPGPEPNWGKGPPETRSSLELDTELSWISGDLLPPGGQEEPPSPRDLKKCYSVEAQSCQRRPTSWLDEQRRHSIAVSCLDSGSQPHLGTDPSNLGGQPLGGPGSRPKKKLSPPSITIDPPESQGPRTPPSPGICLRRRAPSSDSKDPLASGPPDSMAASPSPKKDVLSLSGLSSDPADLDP

| GI50 [1] [nM] | GI50 [2] [nM] | GI50 [3] [nM] | GI50 [4] [nM] | GI50 [5] [nM] | IC50 [7] [nM] | Structure (SMILES) | Activity [6] |
| --- | --- | --- | --- | --- | --- | --- | --- |
| 1950 | 1930 | 1710 | 1730 | 1710 | – | O=C(CC1c2ccccc2N=C(N2CCCCC2)N1c1ccccc1)NCc1ccc(NS(=O)(=O)c2ccc(F)cc2)cc1 (stereo unspecified) | – |
| > 100000 | > 100000 | > 100000 | 31600 | 22300 | 350 | CN(C)C1=Nc2ccccc2C(CC(=O)NCc2ccc([N+](=O)[O-])cc2)N1c1ccccc1 (stereo unspecified) | – |
| > 100000 | > 100000 | > 100000 | 44000 | 28300 | 380 | CN(C)C1=Nc2ccccc2C(CC(=O)NCc2ccc(N)cc2)N1c1ccccc1 (stereo unspecified) | – |
| 15600 | 14300 | 6520 | 8530 | 3150 | 630 | Cc1ccc(S(=O)(=O)Nc2ccc(CNC(=O)CC3c4ccccc4N=C(N(C)C)N3c3ccccc3)cc2)cc1 (stereo unspecified) | – |
| 26100 | 24500 | 17200 | 17000 | 13900 | 1040 | CCN1C(N2CCCCC2)=Nc2ccccc2C1CC(=O)NCc1ccc(NS(=O)(=O)c2ccc(F)cc2)cc1 (stereo unspecified) | – |

Continued, compound first:

| Structure (SMILES) | GI50 [1] [nM] | GI50 [2] [nM] | GI50 [3] [nM] | GI50 [4] [nM] | GI50 [5] [nM] | IC50 [7] [nM] | Activity [6] |
| --- | --- | --- | --- | --- | --- | --- | --- |
| COC(=O)CC1c2ccccc2N=C(Nc2ccc(-c3ccccc3)cc2)N1CCCCCN (stereo unspecified) | 3990 | 2900 | 4090 | 1800 | 1080 | – | – |
| COC(=O)CC1c2ccccc2N=C(NCCCCCNC(=O)OC(C)(C)C)N1c1ccc(-c2ccccc2)cc1 (stereo unspecified) | 4610 | 3830 | 3830 | 4310 | 2080 | – | – |
| CN(CCCCCN1CCCC1)C1=Nc2ccccc2C(CC(=O)NCc2ccccc2)N1c1ccc(-c2ccccc2)cc1 (stereo unspecified) | 2760 | 870 | 2490 | 690 | 610 | – | – |
| CC(C)(C)OC(=O)NCCCCCN1C(Nc2ccc(-c3ccccc3)cc2)=Nc2ccccc2C1CC(=O)NCc1ccccc1 (stereo unspecified) | 2010 | 1870 | 1790 | 1590 | 1700 | – | – |
| CN(C)CCCCCN(C)C1=Nc2ccccc2C(CC(=O)NCc2ccccc2)N1c1ccc(-c2ccccc2)cc1 (stereo unspecified) | 660 | 170 | 190 | 480 | 40 | – | Non-toxic |
| COC(=O)CC1c2ccccc2N=C(N(C)CCCCCN(C)C)N1c1ccc(-c2ccccc2)cc1 (stereo unspecified) | 1950 | 1770 | 1780 | 1910 | 520 | – | – |
| CC(C)(C)OC(=O)NCCCCCNC1=Nc2ccccc2C(CC(=O)NCc2ccccc2)N1c1ccccc1 (stereo unspecified) | 7180 | 7740 | 4260 | 2020 | 3180 | 570 | – |
| CC(C)(C)OC(=O)NCCCCCNC1=Nc2ccccc2C(CC(=O)NCc2ccccc2)N1c1ccc(-c2ccccc2)cc1 (stereo unspecified) | 1610 | 1830 | 1640 | 1480 | 1670 | – | – |
| COc1cccc2c1C(=O)c1c(O)c3c(c(O)c1C2=O)C[C@@](O)(C(=O)CO)C[C@@H]3O[C@H]1C[C@H](N)[C@H](O)[C@H](C)O1 (stereo in doubt) [DOXORUBICIN] | 120 | 160 | 60 | 110 | 210 | – | – |
